The other results are listed elsewhere or left out. The source made the active and inactive calls.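 Rule for the calls: active = mean activation over replicates above a set limit taken from the earlier TRPN1 channel primary screen (cut at about 19% in these data); inactive = the rest.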

The subject of this assay is TRPN1 (NOMPC) [Danio rerio]. Description: zebrafish TRPN1 channel agonists, counter-screen for TRPML3 agonist project, cell-based, HEK293 TRPN1-YFP, Fluo-8 calcium (AID 1525). Particulars: Fluo-8 calcium fluorescence, at 3 µM, hits give high values, scaled: carbachol wells 100%, DMSO wells 0%. Summed up: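 Assay system: zebrafish TRPN1-YFP HEK293 cells; timing: Fluo-8 loading 1 h at 37 °C, then 30 min room temperature; measured by: kinetic Fluo-8 calcium fluorescence, 125 s total read; benchmarks: high carbachol 87 µM, low 0.3% DMSO; doses: single 3 µM dose; replicates: triplicate wells per compound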
(The purpose of a counterscreen is to sort out artefacts and off-target activity.)
As for `CCN(CC)C(=O)CC1(c2ccccc2OC)CCOC(C(C)C)C1` (stereo not drawn), the activation was -1.47% (inactive).

For the compound `CCOc1ccc(S(=O)(=O)N2CCCCCC2)c2ccccc12`, the activation was -0.72% (inactive).

Regarding `COc1cc(/C=C(\C#N)c2nc3c(s2)CC(C)CC3)ccc1O` (stereo not drawn), the activation is 14% (inactive).

`Cc1cccc(C)c1N1CCN(S(=O)(=O)N2CCCCC2)CC1`: the activation is 28.3% (active).

With `COc1ccc(Cl)cc1N(CC(=O)N1CCCCC1)S(C)(=O)=O`, the activation is 2.78% (inactive).

Turning to `C=C(C)Cn1c(C)cc(C)c(S(=O)(=O)c2ccccc2C)c1=O`, the activation is -3.19% (inactive).

`O=C(CC(O)(C(F)(F)F)C(F)(F)F)Nc1ccc(Cl)c(Cl)c1`: the activation was 21.3% (active).

As for `CCOC(=O)C1=C(NC(=S)NC(=O)c2ccccc2)c2ccccc2CC1(C)C`, the activation is 15.5% (inactive).

Turning to `CC1=CC(C)(C)N(C(=O)CSc2nnc(-c3ccccc3)o2)c2ccc(C)cc21`, the activation is 0.12% (inactive).

Take `COc1ccccc1N(CC(=O)N1CCCCC1)S(=O)(=O)c1ccccc1`: the activation was 1.91% (inactive).

Consider `COc1ccc(S(=O)(=O)N2CCCC2)c(C)c1C`, for which the activation was 0.75% (inactive).

`CC1CCCC(C)N1C(=O)CN1CCN(c2nc(-c3ccc(F)cc3)cs2)CC1` (stereo not drawn): the activation was 4.68% (inactive).

In the case of `O=S(=O)(Nc1ccccc1N1CCOCC1)c1ccc(Cl)s1`, the activation was 0.07% (inactive).

On to `COc1ccc(N(CCC#N)S(=O)(=O)c2ccc(Cl)cc2)cc1`, for which the activation was 0.61% (inactive).

Consider `c1ccc2c(C[n+]3csc4ccccc43)cccc2c1`, for which the activation was -0.03% (inactive).

As for `CCN(CC)S(=O)(=O)c1ccc2c3c(cccc13)C(=O)S2`, the activation was -0.76% (inactive).

Regarding `CC1(C)CCCC2=C1CC1C(=O)N(c3ccccc3)C(=O)C1C2` (stereo not drawn), the activation was -0.48% (inactive).

Take `COc1ccc(-c2noc(CN(C)S(=O)(=O)c3ccc(C)cc3)n2)cc1`: the activation is 5.96% (inactive).
